Converted amounts (≈) assume the structure as drawn. The source made the active and inactive calls. No cut-off for these calls is given here.

One may read the IC50 as the midpoint of a concentration-inhibition curve.

Test system in the first assay: not listed separately
Briefly: Antioxidant activity assessed as inhibition of peroxide formation using iron/ascorbate system.
Conditions: not given
Type of assay: functional. Summed up:
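Linoleic acid (100 mg) emulsified with Tween 20 in 50 mM Tris pH 7.4. Emulsion mixed with iron/ascorbate (30 µM FeCl3, 200 µM ascorbic acid, made daily) and methanolic compound, giving ca. 0, 1, 4, 10 ppm final. Tubes held on ice, then 37 °C for 5 and 30 min. Conjugated diene hydroperoxide read at 234 nm after MeOH dilution. BHT 2000 ppm control. Triplicates.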
Consider `CCC/C=C/C/C=C\CCCCCCCCCc1cc(O)ccc1O`, for which the result was Active.

As to `C/C=C/C=C/C/C=C\CCCCCCCCCc1cc(O)ccc1O`, the outcome was Active.

As to `CCCCCC/C=C\CCCCCCCCCc1cc(O)ccc1O`, the outcome was Active.

The subject of a further assay is HeLa. Kind of assay: Cytotoxicity against human HeLa cells after 72 hrs by acid phosphatase assay. The class given is functional, cell-based.
Conditions: not given
Summed up:
(§1)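 Cells grown in DMEM with 10% FCS, penicillin and streptomycin at 37 °C, 5% CO2. Seeded at 2000 cells/well in 96-well plates and exposed to compound or left untreated for 72 h.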
Molecule `CCC/C=C/C/C=C\CCCCCCCCCc1cc(O)ccc1O` registered an IC50 of 4.6 µg/mL (≈ 13.4 µM).

As to `C/C=C/C=C/C/C=C\CCCCCCCCCc1cc(O)ccc1O`, the IC50 turned out to be 2.8 µg/mL (≈ 8.17 µM).

`CCCCCC/C=C\CCCCCCCCCc1cc(O)ccc1O` returned a concentration for half-maximal inhibition (IC50) of 4.7 µg/mL (≈ 13.6 µM).

The subject of a further assay is Huh-7. Briefly: Cytotoxicity against human HuH7 cells after 72 hrs by acid phosphatase assay. To be noted: Huh-7, 72 h. Type of assay: functional, cell-based. The gist of the method: as §1
In the case of `CCC/C=C/C/C=C\CCCCCCCCCc1cc(O)ccc1O`, the IC50 was 6 µg/mL (≈ 17.4 µM).

`C/C=C/C=C/C/C=C\CCCCCCCCCc1cc(O)ccc1O` came in with an IC50 of 3.9 µg/mL (≈ 11.4 µM).

The molecule `CCCCCC/C=C\CCCCCCCCCc1cc(O)ccc1O` gave an IC50 of 6.4 µg/mL (≈ 18.5 µM).

In the next assay the test system is HCT-116. Briefly: Cytotoxicity against human HCT116 cells after 72 hrs by acid phosphatase assay. The class given is functional, cell-based. To be noted: HCT-116, 72 h. The gist of the method: as §1
On to `CCC/C=C/C/C=C\CCCCCCCCCc1cc(O)ccc1O`, for which the IC50 was determined as 3.5 µg/mL (≈ 10.2 µM).

Turning to `C/C=C/C=C/C/C=C\CCCCCCCCCc1cc(O)ccc1O`, the IC50 is 2 µg/mL (≈ 5.84 µM).

`CCCCCC/C=C\CCCCCCCCCc1cc(O)ccc1O` showed an IC50 of 3.4 µg/mL (≈ 9.81 µM).

In another assay the test system is LoVo. Kind of assay: Cytotoxicity against human LoVo cells after 72 hrs by acid phosphatase assay.
Conditions: not given
The class given is functional, cell-based. Summed up: as §1
Consider `CCC/C=C/C/C=C\CCCCCCCCCc1cc(O)ccc1O`, for which the IC50 turned out to be 5.6 µg/mL (≈ 16.3 µM).

On to `C/C=C/C=C/C/C=C\CCCCCCCCCc1cc(O)ccc1O`, for which it took 4.5 µg/mL (≈ 13.1 µM) to reach half-maximal inhibition (IC50).

With `CCCCCC/C=C\CCCCCCCCCc1cc(O)ccc1O`, half-maximal inhibition (IC50) was put at 2.9 µg/mL (≈ 8.37 µM).

The next assay relates to C6. Briefly: Cytotoxicity against rat C6 cells after 72 hrs by acid phosphatase assay. The class given is functional, cell-based. To be noted: C6, 72 h. The gist of the method:
as §1
With `CCC/C=C/C/C=C\CCCCCCCCCc1cc(O)ccc1O`, the midpoint of inhibition, the IC50, lay at 1 µg/mL (≈ 2.9 µM).

On to `C/C=C/C=C/C/C=C\CCCCCCCCCc1cc(O)ccc1O`, for which 0.9 µg/mL (≈ 2.63 µM) corresponded to half-maximal inhibition (IC50).

Take `CCCCCC/C=C\CCCCCCCCCc1cc(O)ccc1O`: the midpoint of inhibition, the IC50, lay at 1.1 µg/mL (≈ 3.17 µM).

These data come from ChEMBL document CHEMBL1150145, “Antioxidative and cytotoxic compounds extracted from the sap of Rhus succedanea” (J Nat Prod, 2002).
